Data reported in article PMC5725227 (Pharmaceutical research, 2014).

Tests used:
A549 cells = assay: In-vitro cytotoxicity, crystal violet dye assay; type: cell-based, human
[1] = Plasma pharmacokinetics after i.v. administration; type: in vivo, BALB/c mice; conditions: DIM-P, 5.0 mg/kg equivalent of DIM-P
Procedure, shortened: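 BALB/c mice, randomized (n = 6 per group) and fasted overnight, received a single i.v. dose (DIM-P equivalent 5.0 mg/kg). Plasma was deproteinized with acetonitrile and spun 15 min at 10,000 g. Analysis was C18 HPLC with acetonitrile:water 90:10 at 1.0 mL/min, UV 242 nm. Parameters were derived non-compartmentally.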

Cl [1] [mL/min/kg] | Cmax [1] [µg/mL] | K10-HL [1] [hr^−1] | MRT [1] [h] | Vss [1] [L/kg] | AUC0–24 ([1]; non-compartment analysis) [µg·h/mL] | SMILES | IC50 (A549 cells; A549 cells, 72 h) [µM] | IC50 (A549 cells; Homo sapiens, A549, 72 h) [µM]
0.629 ± 0.173 | 216.25 ± 23.59 | 2.98 ± 0.65 | 2.79 ± 1.02 | 0.18598 ± 0.02989 | 124.22 ± 13.65 | c1ccc(-c2ccc(C(c3c[nH]c4ccccc34)c3c[nH]c4ccccc34)cc2)cc1 [DIM-P, DIM-C-pPhC6H5] | 6.8 ± 0.7 | –
– | – | – | – | – | – | CC(=O)O[C@@]12CO[C@@H]1C[C@H](O)[C@@]1(C)C(=O)[C@H](O)C3=C(C)[C@@H](OC(=O)[C@H](O)[C@@H](NC(=O)OC(C)(C)C)c4ccccc4)C[C@@](O)([C@@H](OC(=O)c4ccccc4)[C@H]21)C3(C)C [Doc, Docetaxel, reference compound] | – | 0.02 ± 0.01
